MC4R antag cAMP: blocks human MC4R cAMP signaling; 360,000 compounds, 0.48% hits; AID 540295; P32245; inhibition, % at 6.5 µM; MC4R-expressing cells, MTII-stimulated cAMP, LANCE TR-FRET;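 active = inhibition above its plate's cutoff, the mean of tested wells on that plate plus 3 SD, cut at about 29% in these data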
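Material: human MC4R-expressing U2OS cells. Probe or stimulus: Melanotan II challenge. Dosing: 6.5 µM single dose. Times: 30-min compound, 1-h challenge, 1-h detection, room temperature. Technique: TR-FRET with Eu-cAMP and labeled anti-cAMP, 671 nm. Replication: singlicate.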
Granule exo inh: lytic granule exocytosis inhibition; TALL-104 LAMP-1 surface exposure, flow cytometry; cells stimulated with thapsigargin and PMA; inhibition, % at 10 µM; 360,000 compounds, 0.66% hits; AID 651702;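 active = inhibition above about 55%, limit read from the data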
ABCB6 inh 2: human ABCB6 transporter inhibition | K562-ABCB6 porphyrin accumulation, flow cytometry, 1 h; active compounds read low | fluorescence ratio to DMSO, % at 10 µM | 360,000 compounds, 0.19% hits;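 active = fluorescence ratio to DMSO below 75%, the collection mean minus 3 SD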;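 note: signal is porphyrin accumulated inside mitochondria; lower ratio means ABCB6 inhibition with less porphyrin fluorescence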
Target sequence (Q9NP58 whole entry, looked up): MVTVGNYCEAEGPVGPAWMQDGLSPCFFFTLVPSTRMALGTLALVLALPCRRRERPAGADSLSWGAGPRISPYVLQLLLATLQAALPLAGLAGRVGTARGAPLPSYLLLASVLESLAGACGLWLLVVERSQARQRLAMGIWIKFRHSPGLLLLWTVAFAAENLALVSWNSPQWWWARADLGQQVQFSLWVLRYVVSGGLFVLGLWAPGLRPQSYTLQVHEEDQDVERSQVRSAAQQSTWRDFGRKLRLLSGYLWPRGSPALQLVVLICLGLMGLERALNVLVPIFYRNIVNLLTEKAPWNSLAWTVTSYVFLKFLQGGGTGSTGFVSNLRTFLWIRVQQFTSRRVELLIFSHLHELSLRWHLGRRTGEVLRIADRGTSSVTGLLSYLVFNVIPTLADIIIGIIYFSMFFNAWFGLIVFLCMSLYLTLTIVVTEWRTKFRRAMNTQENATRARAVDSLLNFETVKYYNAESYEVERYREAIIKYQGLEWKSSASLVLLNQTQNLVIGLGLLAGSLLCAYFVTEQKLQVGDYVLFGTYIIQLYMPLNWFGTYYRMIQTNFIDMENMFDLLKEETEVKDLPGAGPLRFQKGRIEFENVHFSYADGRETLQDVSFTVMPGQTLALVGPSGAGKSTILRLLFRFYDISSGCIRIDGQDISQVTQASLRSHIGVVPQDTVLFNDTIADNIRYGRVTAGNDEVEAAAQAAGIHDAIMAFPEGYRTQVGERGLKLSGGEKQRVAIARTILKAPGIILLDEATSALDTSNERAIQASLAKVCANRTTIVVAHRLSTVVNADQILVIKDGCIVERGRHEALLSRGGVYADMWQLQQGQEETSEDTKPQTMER
MC4R barr agon: human MC4R agonism via beta-arrestin. P32245. U2OS MC4R beta-arrestin complementation, luminescence; percent of melanotan II response, DMSO zero. activation, % at 8.9 µM. 360,000 compounds, 0.98% hits;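 active = activation above a per-plate cutoff, the mean activation of sample wells on that plate plus 3 SD, cut at about 8% in these data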
iPSC survival up: enhancers of human iPSC single-cell survival | hiPSC single-cell survival, ATPlite luminescence; 100% = ROCK inhibitor wells, 0% = DMSO | survival enhancement, % at 20 µM | 360,000 compounds, 0.044% hits | AID 602274; in the data active = survival enhancement above about 18%;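 note: cells exposed to compounds for 16 hours before the ATP read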
TbMetRS inhib: Trypanosoma brucei MetRS inhibition. purified T. brucei MetRS, ATP depletion, Kinase-Glo luminescence. inhibition, % at 11.9 µM. 360,000 compounds, 0.4% hits;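 active = inhibition above a per-plate cutoff of the control wells' mean inhibition plus 3 SD, cut at about 5.5% in these data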
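Material: T. brucei methionyl-tRNA synthetase, purified; reagent: substrates ATP, L-methionine and bulk Escherichia coli tRNA; dosing: 11.9 µM single point; timing: 15 min plus 2 h at 25 °C; detection: luminescence of leftover ATP; evaluation: % inhibition; control set: DMSO-only wells as low control; replicates: singlicate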
Tb MetRS conf: Trypanosoma brucei MetRS inhibition confirmed; shares compounds with TbMetRS inhib; T. brucei MetRS enzyme, luminescence (ATP depletion); inhibition, % at 11.9 µM; 1,400 compounds, 93% hits; AID 624412; in the data active = inhibition above about 7%
Jurkat tox: Jurkat T cell cytotoxicity for MetRS hits. shares compounds with TbMetRS inhib. Jurkat cells viability, ATP luminescence. inhibition, % at 8.3 µM. 1,400 compounds, 12% hits; in the data active = inhibition above about 15%
TbMetRS FP orth: T. brucei MetRS inhibition, orthogonal assay; shares compounds with TbMetRS inhib; purified T. brucei MetRS, fluorescence polarization; inhibition, % at 11.9 µM; 1,400 compounds, 44% hits; AID 651607; in the data active = inhibition above about 17%
Numbers stand for hits. In the library only some 2.6% were active in any assay of this set; here they are far more common.

For CC(C)(CNC(=O)c1ccc(-c2cccc(C(F)(F)F)c2)o1)N1CCOCC1 the results were MC4R antag cAMP inactive, Granule exo inh inactive, ABCB6 inh 2 inactive, MC4R barr agon inactive, iPSC survival up inactive and TbMetRS inhib inactive.
Screening COc1ccc(C(=O)NC2CC2)cc1OC1CCN(Cc2ccc(F)c(F)c2)CC1 returned MC4R antag cAMP inactive, Granule exo inh inactive, ABCB6 inh 2 inactive, MC4R barr agon inactive, iPSC survival up inactive and TbMetRS inhib inactive.
Screening O=C(Nc1ccc(F)cc1)Nc1ccc(N2CCCC2)c(S(=O)(=O)Nc2ccccc2Cl)c1 returned MC4R antag cAMP inactive, Granule exo inh inactive, ABCB6 inh 2 inactive, MC4R barr agon inactive, iPSC survival up inactive, TbMetRS inhib 11, Tb MetRS conf 27, Jurkat tox 67 and TbMetRS FP orth 44.
COc1ccc(N2CCN(C(=O)CCCn3nnnc3CN3CCOCC3)C(C)C2)cc1 (centres undefined) was read as MC4R antag cAMP inactive, Granule exo inh inactive, ABCB6 inh 2 inactive, MC4R barr agon inactive, iPSC survival up inactive and TbMetRS inhib inactive.
COc1ccc(CCCNC(=O)C2(C)Cc3c(-c4cccc(C(N)=O)c4)ccnc3O2)cc1 (centres undefined) was read as MC4R antag cAMP inactive, Granule exo inh inactive, ABCB6 inh 2 inactive, MC4R barr agon inactive, iPSC survival up inactive, TbMetRS inhib 6.6, Tb MetRS conf inactive, Jurkat tox 49 and TbMetRS FP orth inactive.
Screening O=C(NC1CCCCC1)c1ccc(-n2cncn2)c([N+](=O)[O-])c1 returned MC4R antag cAMP inactive, Granule exo inh inactive, ABCB6 inh 2 inactive, MC4R barr agon inactive, iPSC survival up inactive, TbMetRS inhib 24, Tb MetRS conf 51, Jurkat tox inactive and TbMetRS FP orth 28.
For CC1C(=O)N(Cc2cn(Cc3ccco3)nn2)CCS(=O)(=O)N1Cc1ccc(-c2ccccc2Cl)cc1 (centres undefined) the results were Granule exo inh inactive, ABCB6 inh 2 inactive, iPSC survival up inactive and TbMetRS inhib inactive.
C[C@H](CO)N1C[C@H](C)[C@@H](CN(C)S(=O)(=O)c2cccs2)Oc2c(NC(=O)Nc3ccccc3)cccc2C1=O was read as MC4R antag cAMP inactive, Granule exo inh inactive, ABCB6 inh 2 inactive, MC4R barr agon inactive, iPSC survival up inactive, TbMetRS inhib 20, Tb MetRS conf 53, Jurkat tox inactive and TbMetRS FP orth 25.
Screening Nc1c(C(=O)NCc2ccccc2)c2nc3ccccc3nc2n1CCCN1CCOCC1 returned MC4R antag cAMP inactive, Granule exo inh inactive, ABCB6 inh 2 inactive, MC4R barr agon inactive, iPSC survival up inactive and TbMetRS inhib inactive.
Screening C#CCOCCOCCOCCNc1nc(N2CCN(C(=O)CCCCCCCCCCNC(=O)[C@H](CO)n3cc(CCCSC)nn3)CC2)nc(N2CCN(C(=O)CCCCCCCCCCNC(=O)[C@H](CCCCN)n3cc(CCO)nn3)CC2)n1 returned MC4R antag cAMP inactive, Granule exo inh inactive, ABCB6 inh 2 inactive, MC4R barr agon inactive, iPSC survival up inactive and TbMetRS inhib inactive.
`O=C1CC(N(CCc2ccccc2)C(=S)Nc2cc(Cl)ccc2Cl)C(=O)N1c1c(Cl)cccc1Cl` (centres undefined) gave MC4R antag cAMP inactive, Granule exo inh inactive, ABCB6 inh 2 inactive, MC4R barr agon inactive, iPSC survival up inactive and TbMetRS inhib inactive.
Clc1ccc(CN2CCC(c3nc4ccc(Cl)cc4[nH]3)CC2)cc1 was read as MC4R antag cAMP inactive, Granule exo inh inactive, ABCB6 inh 2 inactive, MC4R barr agon inactive, iPSC survival up inactive, TbMetRS inhib 8.4, Tb MetRS conf 17, Jurkat tox 21 and TbMetRS FP orth inactive.
`c1ccc(C2=Nn3c(nnc3-c3cc(-c4ccccc4)n[nH]3)SC2)cc1` gave MC4R antag cAMP inactive, Granule exo inh inactive, ABCB6 inh 2 inactive, MC4R barr agon inactive, iPSC survival up inactive and TbMetRS inhib inactive.
Screening COCCCNC(=O)c1ccc(CS(=O)(=O)c2ccccc2OC)o1 returned MC4R antag cAMP inactive, Granule exo inh inactive, ABCB6 inh 2 inactive, MC4R barr agon inactive, iPSC survival up inactive and TbMetRS inhib inactive.

High-throughput results as filed in PubChem BioAssay.
